# Measured values of several laboratories.
# Protocols differ between the studies behind these lines.
# Target: Myosin light chain kinase (MYLK3, Homo sapiens, UniProt Q32MK0)
# Residues used in one study (Q32MK0 1-819): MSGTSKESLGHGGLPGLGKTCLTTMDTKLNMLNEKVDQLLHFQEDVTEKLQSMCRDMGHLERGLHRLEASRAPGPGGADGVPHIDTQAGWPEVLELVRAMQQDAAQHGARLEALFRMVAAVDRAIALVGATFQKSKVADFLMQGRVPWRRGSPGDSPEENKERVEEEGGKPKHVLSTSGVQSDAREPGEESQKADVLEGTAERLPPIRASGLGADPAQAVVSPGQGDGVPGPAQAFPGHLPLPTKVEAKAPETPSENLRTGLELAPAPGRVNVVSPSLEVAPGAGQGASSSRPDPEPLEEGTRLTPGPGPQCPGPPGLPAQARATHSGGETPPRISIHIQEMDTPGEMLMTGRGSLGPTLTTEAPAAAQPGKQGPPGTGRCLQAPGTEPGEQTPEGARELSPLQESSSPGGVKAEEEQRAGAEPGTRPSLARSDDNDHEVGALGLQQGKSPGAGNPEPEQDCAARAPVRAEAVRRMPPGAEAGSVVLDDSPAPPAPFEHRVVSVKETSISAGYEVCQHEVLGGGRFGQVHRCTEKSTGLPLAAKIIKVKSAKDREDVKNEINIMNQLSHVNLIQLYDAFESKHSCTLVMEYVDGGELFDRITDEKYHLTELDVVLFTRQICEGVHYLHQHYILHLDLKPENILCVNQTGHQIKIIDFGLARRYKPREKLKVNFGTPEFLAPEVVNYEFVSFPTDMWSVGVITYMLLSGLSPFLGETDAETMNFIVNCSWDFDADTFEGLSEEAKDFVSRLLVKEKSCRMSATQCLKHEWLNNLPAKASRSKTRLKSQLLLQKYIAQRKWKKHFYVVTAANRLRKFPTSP
Structure (SMILES),test,setting,remaining binding [%]
CN(C)c1nccc(-c2cnn3ncccc23)n1,binding,1 µM,100
O=C(Nc1c[nH]nc1C(=O)NC1CCNCC1)c1cc(F)cc(F)c1,"binding, competition with immobilised ligand",1 µM,90
Nc1ncc2c(n1)-c1c([nH]c3ccc(C#CC4CC4)cc13)CCCC2,"binding, competition with immobilised ligand",1 µM,91
CC(=O)N1CCC(c2ccc(C(=O)NC3=NCCN3)cc2C(F)(F)F)CC1,"cell-free assay, competition with immobilised ligand",1 µM,100
O=C(c1ccc(Nc2ncc(Cl)c(-c3cc4ccccc4s3)n2)cc1)N1CCC(N2CCCC2)CC1,"binding, competition with immobilised ligand",1 µM,2
CNC(=O)[C@@H]1CC[C@@H](n2c(-c3ccc4cnccc4c3)nc3ccc(C(=O)NCc4cccc(C(N)=O)c4)cc32)C1,"binding, competition with immobilised ligand",1 µM,100
O=C(Nc1cccnn1)N1CCC(=Cc2cccc(Oc3ccc(C(F)(F)F)cn3)c2)CC1,"cell-free assay, competition with immobilised ligand",1 µM,100
c1cnn2ncc(-c3ccnc(N4CCC45COC5)n3)c2c1,binding,1 µM,100
c1cncc(-c2cccc(Nc3nccc(NC4CCCCC4)n3)c2)c1,"binding, competition with immobilised ligand",10 µM,100
N#CC1(c2ccccn2)CCN(Cc2cc(C(=O)N3CCCC3)c(=O)n3ccccc23)CC1,"cell-free assay, competition with immobilised ligand",1 µM,76
O=C(c1ccc(Nc2nccc(-c3cc4ccccc4s3)n2)cc1)N1CCC(N2CCCC2)CC1,"binding, competition with immobilised ligand",1 µM,2.5
CCN1CCN(Cc2ccc(C(=O)Nc3ccc(C)c(Oc4ccc5c(c4)CC(=O)N5)c3)cc2C(F)(F)F)CC1,"binding, competition with immobilised ligand",1 µM,100
C[C@@H]1CCN(c2nccc(-c3cnn4ncccc34)n2)C1,binding,1 µM,91
Cn1nc(C(=O)NCc2ccc(C(=O)O)cc2)cc1-c1ccc2[nH]ccc2c1,"cell-free assay, competition with immobilised ligand",0.1 µM,100
N[C@H]1CCN(c2nccc(-c3cnn4ncccc34)n2)C1,binding,1 µM,88
O=C(c1ccc(Nc2ncc(Cl)c(-c3ccc(Cl)s3)n2)cc1)N1CCC(N2CCCC2)CC1,"binding, competition with immobilised ligand",1 µM,6.7
CN(CCCC(F)(F)F)c1nccc(-c2cnn3ncccc23)n1,binding,1 µM,100
NS(=O)(=O)c1cc(NC(=O)Cc2ccccc2)ccc1Oc1cccc(Cl)c1,"cell-free assay, competition with immobilised ligand",1 µM,89
COc1ccnn2ncc(-c3ccnc(N(C)C)n3)c12,binding,1 µM,71
CCS(=O)(=O)c1cc2cc(C[C@](O)(CC(C)(C)c3ccc(F)cc3C(N)=O)C(F)(F)F)[nH]c2cn1,"cell-free assay, competition with immobilised ligand",1 µM,74
